Measured values published in ChEMBL document CHEMBL1154045, “In vitro and in vivo anticancer activity of 2-deacetoxytaxinine J and synthesis of novel taxoids and their in vitro anticancer activity” (Eur J Med Chem, 2009).
Calls of active or inactive are those of the source. The calls are words filed in the database; no cut-off is given here.

What was measured:
HEK293 = test: Cytotoxicity against HEK293 cells after 18 hrs by MTT assay; format: cell-based; details: Homo sapiens, HEK293, 18 h
In short: (§1)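 MTT assay: 1 × 10⁴ cells/well seeded in DMEM with 10% FBS and held 24 h at 37 °C in a CO₂ incubator. Compounds were diluted in culture medium and added alongside a vehicle control. After 18 h of exposure, MTT (5 mg/mL stock) was added and plates were incubated a further 4 h.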

MCF7 = test: Anticancer activity against estrogen-positive human MCF7 cells after 18 hrs by MTT assay; format: functional, cell-based; details: MCF7, 18 h; in short: as §1
MDA-MB-231 = test: Anticancer activity against estrogen-receptor-negative human MDA-MB-231 cells after 18 hrs by MTT assay; format: functional, cell-based; details: MDA-MB-231, 18 h; in short: as §1
A2780 ADR = test: Reversal of P-gp-mediated multidrug resistance in human 2780AD cells assessed as vincristine accumulation; format: cell-based
Rattus norvegicus = test: Antitumor activity against DMBA-induced mammary tumor in Sprague-Dawley rat assessed as tumor regression at 10 mg/kg, po administered for 30 days; format: functional, organism-based; parameters: dose 10 mg/kg

| IC50 (MCF7) | IC50 (MDA-MB-231) | Structure (SMILES) | IC50 (HEK293) | Activity (A2780 ADR) | Activity (Rattus norvegicus) |
| --- | --- | --- | --- | --- | --- |
|  |  | CC(=O)O[C@H]1C(=O)[C@@]2(C)[C@H]([C@H](OC(=O)c3ccccc3)[C@]3(O)C[C@H](OC(=O)[C@H](O)[C@@H](NC(=O)c4ccccc4)c4ccccc4)C(C)=C1C3(C)C)[C@]1(OC(C)=O)CO[C@@H]1C[C@@H]2O [PACLITAXEL] | 43 µM |  |  |
| > 50 µM | 13 µM | C=C1[C@@H](OC(=O)[C@@H](O)[C@H](O)c2ccccc2)C[C@H](OC(C)=O)[C@]2(C)[C@@H]1C[C@@H]1C[C@H](OC(C)=O)C(C)=C([C@@H](OC(C)=O)[C@@H]2OC(C)=O)C1(C)C | > 50 µM |  |  |
| 28 µM | > 50 µM | C=C1[C@@H](OC(=O)Cc2ccccn2)C[C@H](OC(C)=O)[C@]2(C)[C@@H]1C[C@@H]1C[C@H](OC(C)=O)C(C)=C([C@@H](OC(C)=O)[C@@H]2OC(C)=O)C1(C)C | > 50 µM |  |  |
|  |  | COc1ccc(CCN(C)CCCC(C#N)(c2ccc(OC)c(OC)c2)C(C)C)cc1OC (stereo not given) |  | 254% |  |
| > 50 µM | > 50 µM | C=C1[C@@H](OC(=O)c2cccnc2)C[C@H](OC(C)=O)[C@]2(C)[C@@H]1C[C@@H]1C[C@H](OC(C)=O)C(C)=C([C@@H](OC(C)=O)[C@@H]2OC(C)=O)C1(C)C | > 50 µM |  |  |
| > 50 µM | > 50 µM | C=C1[C@H]2C[C@@H]3C[C@H](OC(C)=O)C(C)=C([C@@H](OC(C)=O)[C@H](OC(C)=O)[C@]2(C)[C@@H](OC(C)=O)C[C@@H]1O)C3(C)C | > 50 µM |  |  |
| 34 µM | > 50 µM | C=C1[C@@H](OC(=O)/C=C/c2cccnc2)C[C@H](OC(C)=O)[C@]2(C)[C@@H]1C[C@@H]1C[C@H](OC(C)=O)C(C)=C([C@@H](OC(C)=O)[C@@H]2OC(C)=O)C1(C)C | > 50 µM |  |  |
| 15 µM | 20 µM | C=C1[C@@H](OC(=O)CCc2ccccc2)C[C@H](OC(C)=O)[C@]2(C)[C@@H]1C[C@@H]1C[C@H](OC(C)=O)C(C)=C([C@@H](OC(C)=O)[C@@H]2OC(C)=O)C1(C)C | 10 µM |  |  |
| 39 µM | > 50 µM | C=C1[C@@H](OC(=O)CCc2cccnc2)C[C@H](OC(C)=O)[C@]2(C)[C@@H]1C[C@@H]1C[C@H](OC(C)=O)C(C)=C([C@@H](OC(C)=O)[C@@H]2OC(C)=O)C1(C)C | > 50 µM |  |  |
| 20 µM | 10 µM | C=C1[C@@H](OC(=O)/C=C/c2ccccc2)C[C@H](OC(C)=O)[C@]2(C)[C@@H]1C[C@@H]1C[C@H](OC(C)=O)C(C)=C([C@@H](OC(C)=O)[C@@H]2OC(C)=O)C1(C)C | > 50 µM | 266% | Active |
| 12 µM | 24 µM | CC/C(=C(\c1ccccc1)c1ccc(OCCN(C)C)cc1)c1ccccc1 [TAMOXIFEN] |  |  |  |
